Experimental findings from ChEMBL document CHEMBL4038325, “Opioid Receptor Modulators with a Cinnamyl Group” (J Med Chem, 2017) are described below.

For series [1], the target named is T1, Kappa-type opioid receptor (Homo sapiens, UniProt P41145). As to conditions: HEK-293T, at 10 µM.
The target of series [2] is T1, Kappa-type opioid receptor. As to the kind of experiment: Agonist activity at recombinant human KOR expressed in HEK293T cells assessed as inhibition of forskolin-stimulated cAMP level preincubated for 15 to 20 mins followed by forskolin addition by GloSensor assay. As to conditions: for inhibition: HEK-293T. It counts as functional, cell-based, HEK-293T. In short, it runs like this: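 HEK293T transiently transfected with hKOR plus GloSensor-22F plasmid. Compounds (10 µM to 10 pM, triplicate) added for 15-20 min at 37°C, then forskolin added (final 10 µM). Luminescence of live cells normalized to % forskolin-alone control. IC50 from non-linear regression; two independent experiments.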

Series [3] deals with T2, Mu-type opioid receptor (Homo sapiens, UniProt P35372). As to the kind of experiment: Agonist activity at recombinant human MOR expressed in HEK293T cells assessed as inhibition of forskolin-stimulated cAMP level at 10 uM preincubated for 15 to 20 mins followed by forskolin addition by GloSensor assay relative to control. The format is functional, cell-based. The conditions noted are these: HEK-293T. The method, boiled down: (§1)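 HEK293T transiently co-transfected (calcium phosphate) with DOR or MOR plus pGloSensor-22F. Cells were loaded with luciferin in HBSS/20 mM HEPES pH 7.4 for 90 min, then given compound in triplicate for 15-20 min at 37°C. Forskolin added (final 10 µM); luminescence read. cAMP signal normalized to forskolin-alone control.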

For series [4], the target named is Delta-type opioid receptor (Homo sapiens) (UniProt P41143). As to the kind of experiment: Agonist activity at recombinant human DOR expressed in HEK293T cells assessed as inhibition of forskolin-stimulated cAMP level at 10 uM preincubated for 15 to 20 mins followed by forskolin addition by GloSensor assay relative to control. The format is functional, cell-based. The conditions noted are these: HEK-293T. In short, it runs like this:
as §1

For series [5] the target is unchanged. As to the kind of experiment: Antagonist activity at recombinant human DOR expressed in HEK293T cells assessed as reduction in DADLE-induced inhibition of forskolin-stimulated cAMP level at 10 uM preincubated for 15 to 20 mins followed by DADLE and forskolin addition by GloSensor assay relative to control. The format is functional, cell-based. The conditions noted are these: HEK-293T. In short, it runs like this: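 HEK293T transiently expressing DOR plus GloSensor-22F were given compound in triplicate for 15-20 min at 37°C. DADLE (1 µM) was then added, followed by forskolin (10 µM); luminescence read. Signal normalized to % control (agonist + forskolin).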

Series [6] addresses T3, D(2) dopamine receptor (Homo sapiens, UniProt P14416). As to the kind of experiment: Agonist activity at dopamine D2 receptor (unknown origin) at 10 uM. The method, boiled down: (§2)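 Primary screen, agonist and antagonist modes, each receptor tested separately. Compounds at 10 µM in triplicate; response taken as % inhibition or stimulation relative to control. Compounds giving at least 50% effect were then run over 10 µM to 10 pM to obtain EC50/IC50.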

Series [7] has as its target T3, D(2) dopamine receptor. As to the kind of experiment: Antagonist activity at dopamine D2 receptor (unknown origin) at 10 uM. In short, it runs like this:
as §2

The target in series [8] is Histamine H1 receptor (Homo sapiens) (UniProt P35367). As to the kind of experiment: Agonist activity at histamine H1 receptor (unknown origin) at 10 uM. The method, boiled down: as §2
For series [9] the target is unchanged. As to the kind of experiment: Antagonist activity at histamine H1 receptor (unknown origin) at 10 uM. In short, it runs like this: as §2
The target in series [10] is T2, Mu-type opioid receptor. The conditions noted are these: HEK-293T, at 10 µM.
For series [11], the target named is T1, Kappa-type opioid receptor. As to conditions: HEK-293T, at 10 µM. The source holds these as a separate data set.
Series [12] deals with Mus musculus. As to the kind of experiment: Analgesic activity in C57BL/6J mouse assessed as tail withdrawal latency at 10 mg/kg by tail flick test. It counts as functional, organism-based. In short, it runs like this:
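Male C57BL/6J mice, 6-8 weeks, 22-25 g; 5-6 per group. Dosed 10 mg/kg i.p. Distal third of tail immersed in 52 ± 0.5°C water; latency recorded three times per time point by a blinded observer. Latency expressed as % of baseline taken 15 min before dosing, followed over time; area under curve also calculated.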

For series [13], the system named is Mus musculus. As to the kind of experiment: Analgesic activity in C57BL/6J mouse assessed as tail withdrawal latency at 10 mg/kg measured after 30 mins in presence of KOR antagonist norBNI by tail flick test. It counts as functional, organism-based. In short, it runs like this: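 Male C57BL/6J mice (5-6/group) received norBNI 10 mg/kg i.p. 30 min before test compound at 10 mg/kg i.p. Tail withdrawal latency in 52 ± 0.5°C water was measured at the 30 min time point, three readings, by a blinded observer.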

In series [14] the target is T2, Mu-type opioid receptor. It counts as functional, cell-based, HEK-293T.

Activity calls are given as the source filed them. The calls are words filed in the database; no cut-off is given here.

Chain of Delta-type opioid receptor (Homo sapiens) (P41143 whole entry): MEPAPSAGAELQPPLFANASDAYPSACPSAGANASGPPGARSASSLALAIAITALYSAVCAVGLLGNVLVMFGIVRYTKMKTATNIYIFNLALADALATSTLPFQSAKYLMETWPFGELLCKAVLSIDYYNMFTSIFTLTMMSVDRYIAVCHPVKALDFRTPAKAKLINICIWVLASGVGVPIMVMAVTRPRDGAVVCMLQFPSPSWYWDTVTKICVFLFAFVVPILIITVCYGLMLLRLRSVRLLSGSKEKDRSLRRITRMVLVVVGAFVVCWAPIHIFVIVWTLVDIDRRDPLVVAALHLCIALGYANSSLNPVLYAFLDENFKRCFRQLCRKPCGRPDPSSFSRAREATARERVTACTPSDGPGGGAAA
T2 sequence (P35372 whole entry): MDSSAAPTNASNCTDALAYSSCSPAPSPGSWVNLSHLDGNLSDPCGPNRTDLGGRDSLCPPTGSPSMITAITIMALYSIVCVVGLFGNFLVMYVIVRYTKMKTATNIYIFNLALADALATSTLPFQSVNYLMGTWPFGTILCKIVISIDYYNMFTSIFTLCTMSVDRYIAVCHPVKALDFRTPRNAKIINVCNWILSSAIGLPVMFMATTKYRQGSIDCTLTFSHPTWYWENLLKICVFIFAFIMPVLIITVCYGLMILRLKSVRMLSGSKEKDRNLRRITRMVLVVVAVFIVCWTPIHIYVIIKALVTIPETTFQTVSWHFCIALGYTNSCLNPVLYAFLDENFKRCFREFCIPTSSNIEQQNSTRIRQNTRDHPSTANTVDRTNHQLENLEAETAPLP
Chain of Histamine H1 receptor (Homo sapiens) (P35367 whole entry): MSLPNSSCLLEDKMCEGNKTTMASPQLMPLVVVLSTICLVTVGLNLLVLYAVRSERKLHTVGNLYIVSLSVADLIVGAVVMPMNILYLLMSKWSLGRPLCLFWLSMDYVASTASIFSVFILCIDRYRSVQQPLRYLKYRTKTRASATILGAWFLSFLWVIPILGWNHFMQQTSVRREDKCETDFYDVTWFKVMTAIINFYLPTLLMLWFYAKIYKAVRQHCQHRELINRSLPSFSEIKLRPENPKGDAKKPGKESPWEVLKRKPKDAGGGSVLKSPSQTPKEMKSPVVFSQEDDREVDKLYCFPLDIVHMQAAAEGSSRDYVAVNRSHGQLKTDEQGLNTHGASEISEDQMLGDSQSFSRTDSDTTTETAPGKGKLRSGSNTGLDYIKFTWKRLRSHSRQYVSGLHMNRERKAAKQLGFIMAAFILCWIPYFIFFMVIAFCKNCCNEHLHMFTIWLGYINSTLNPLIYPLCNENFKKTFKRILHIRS
T3 sequence (P14416 whole entry): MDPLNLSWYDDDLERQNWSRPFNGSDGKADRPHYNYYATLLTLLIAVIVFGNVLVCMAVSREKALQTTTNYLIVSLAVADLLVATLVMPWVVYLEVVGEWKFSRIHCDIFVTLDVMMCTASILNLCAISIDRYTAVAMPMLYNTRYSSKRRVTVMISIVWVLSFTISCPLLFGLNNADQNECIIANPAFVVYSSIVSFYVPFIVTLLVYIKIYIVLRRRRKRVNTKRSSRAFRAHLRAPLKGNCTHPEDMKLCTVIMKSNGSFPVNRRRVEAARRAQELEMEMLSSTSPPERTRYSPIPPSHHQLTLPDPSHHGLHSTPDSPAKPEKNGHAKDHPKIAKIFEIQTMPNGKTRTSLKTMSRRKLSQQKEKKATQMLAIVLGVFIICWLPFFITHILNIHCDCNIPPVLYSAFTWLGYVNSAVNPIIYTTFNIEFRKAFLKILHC
T1 sequence (P41145 whole entry): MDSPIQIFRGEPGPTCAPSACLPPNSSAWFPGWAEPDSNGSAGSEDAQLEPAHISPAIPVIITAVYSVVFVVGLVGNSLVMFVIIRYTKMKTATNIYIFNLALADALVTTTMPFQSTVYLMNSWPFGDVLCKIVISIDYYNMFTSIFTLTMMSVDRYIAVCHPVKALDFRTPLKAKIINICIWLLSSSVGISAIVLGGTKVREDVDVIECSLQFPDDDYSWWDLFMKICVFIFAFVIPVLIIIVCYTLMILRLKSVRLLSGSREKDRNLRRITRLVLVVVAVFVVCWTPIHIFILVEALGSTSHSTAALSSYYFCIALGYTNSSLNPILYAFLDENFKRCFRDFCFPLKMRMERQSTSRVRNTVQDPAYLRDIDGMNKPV

As to `Cc1cccc(Oc2ccc(C(=O)N[C@H](CN3CCN(c4cccc(O)c4)[C@@H](C)C3)C(C)C)cc2)c1`, in series [1], the inhibition entry was “Active”.

For the compound `CCOC(=O)C(NC(=O)/C(=C/c1ccccc1)CN1CCN(c2nsc3ccccc23)CC1)C(C)C` (stereo not drawn), the IC50 in [2] (read-out: IC50) is 1800 nM; in [2] (read-out: pIC50 (converted)), 1910 to 1980 nM. Moreover, the inhibition entry in series [3], in series [4], in series [5], in series [9] and in [10] was “inactive” each time. For the same compound, the Activity result in series [6] is given as “Not Active”. Also, the “inhibition (INH)” value in [7] is reported as “Not Active”. For the same compound, the outcome in series [8] was inactive.

Regarding `COc1ccc(N2CCN(CC(Cc3ccccc3)C(=O)NCC(=O)O)CC2)cc1` (stereo not drawn), the inhibition entry in [3], in [1], in series [11] and in [10] was “inactive” in each case.

For the compound `C[C@H]1CN(C[C@H](Cc2ccccc2)C(=O)NCC(=O)O)CC[C@@]1(C)c1cccc(O)c1`, the inhibition result in series [4], in series [5], in series [1] and in [11] was “inactive” in each case. The compound further showed an inhibition in series [10] of 50%.

For the compound `COc1ccc(N2CCN(C/C(=C\c3ccccc3)C(=O)NCC(=O)O)CC2)cc1`, the inhibition entry in series [2], in series [3], in [1] and in [10] was “inactive” throughout.

Regarding `CC(C)[C@H](NC(=O)/C(=C/c1ccccc1)CN1CCN(c2ccc(Cl)cc2)CC1)C(=O)O`, the Activity result in [12] was “Dose-dependent effect”; in series [6] it was “Not Active”. In addition, the figures for the IC50 in series [2] (read-out: IC50) and in series [2] (read-out: pIC50 (converted)) were 910 nM and 910 to 948 nM, respectively. Besides, the inhibition result in series [3], in series [4], in series [5], in [9] and in series [10] was “inactive” in each case. Also, the outcome in series [13] and in series [8] was inactive. The “inhibition (INH)” value in [7] is recorded as “Not Active”.

On to `CC1(c2cccc(O)c2)CCN(C/C(=C\c2ccccc2)C(=O)O)CC1`, for which the inhibition result in series [4], in [5], in series [1] and in series [11] was “inactive” in each case. Moreover, the IC50 was 18 nM in series [14] (read-out: IC50) and 18.6 to 76.6 nM in [14] (read-out: pIC50 (converted)). The compound further yielded an inhibition in [10] of 50%.

With `CC(C)[C@H](NC(=O)/C(=C/c1ccccc1)CN1CC[C@@](C)(c2cccc(O)c2)[C@@H](C)C1)C(=O)O`, the inhibition result in series [4], in series [5], in series [1] and in series [11] was “inactive” throughout. For the same compound, the IC50 was 650 nM in [14] (read-out: IC50) and 658 to 661 nM in series [14] (read-out: pIC50 (converted)). The same compound returned an inhibition in [10] of 50%.

For `O=C(O)CNC(=O)C(Cc1ccccc1)CN1CCN(c2ccccc2O)CC1` (stereo not drawn), the inhibition entry in [3], in series [1], in series [11] and in series [10] was “inactive” throughout.

Take `CC(C)C[C@H](NC(=O)/C(=C/c1ccccc1)CN1CC[C@@](C)(c2cccc(O)c2)[C@@H](C)C1)C(=O)O`: the inhibition entry in series [4], in [5], in [1] and in series [11] was “inactive” each time. Besides, the figures for the IC50 in series [14] (read-out: IC50) and in [14] (read-out: pIC50 (converted)) were 780 nM and 782 to 794 nM, respectively. The inhibition in series [10] worked out at 50%.

In the case of `COc1cccc(N2CCN(C/C(=C\c3ccccc3)C(=O)NCC(=O)O)CC2)c1`, the inhibition result in [2], in series [3], in [1] and in series [10] was “inactive” in each case.

Take `COc1ccccc1N1CCN(CC(Cc2ccccc2)C(=O)NCC(=O)O)CC1` (stereo not drawn): the inhibition entry in [3], in series [1], in [11] and in [10] was “inactive” in each case.

With `O=C(O)CNC(=O)/C(=C/c1ccccc1)CN1CCN(c2ccc(O)cc2)CC1`, the inhibition result in series [2], in series [3], in series [1] and in series [10] was “inactive” in each case.

Turning to `CC(C)[C@H](NC(=O)/C(=C/c1ccccc1)CN1CCN(c2ccc(O)cc2)CC1)C(=O)O`, the inhibition entry in series [2], in [3], in series [1] and in [10] was “inactive” throughout.

In the case of `COc1ccccc1N1CCN(C/C(=C\c2ccccc2)C(=O)NCC(=O)O)CC1`, the inhibition entry in series [2], in series [3], in series [1] and in [10] was “inactive” in each case.

For the compound `CCCC(NC(=O)/C(=C/c1ccccc1)CN1CCN(c2ccc(O)cc2)CC1)C(=O)O` (stereo not drawn), the inhibition result in series [2], in series [3], in series [1] and in series [10] was “inactive” throughout.

For the compound `O=C(O)CNC(=O)C(Cc1ccccc1)CN1CCN(c2ccccc2)CC1` (stereo not drawn), the inhibition entry in series [3], in series [1], in [11] and in series [10] was “inactive” throughout.

With `O=C(O)CNC(=O)/C(=C/c1ccccc1)CN1CCN(c2cccc(O)c2)CC1`, the inhibition entry in series [1] was “inactive”.

Turning to `CC(C)C[C@H](NC(=O)/C(=C/c1ccccc1)CN1CCN(c2ccc(O)cc2)CC1)C(=O)O`, the inhibition result in series [2], in [3], in series [1] and in series [10] was “inactive” each time.

Consider `CCC(C)C(NC(=O)/C(=C/c1ccccc1)CN1CCN(c2ccc(O)cc2)CC1)C(=O)O` (stereo not drawn), for which the inhibition result in series [2], in [3], in series [1] and in [10] was “inactive” throughout.

For the compound `CCC(C)C(NC(=O)/C(=C/c1ccccc1)CN1CC[C@@](C)(c2cccc(O)c2)[C@@H](C)C1)C(=O)O` (stereo partly drawn), the inhibition result in [4], in [5], in series [1] and in series [11] was “inactive” each time. In addition, the figures for the IC50 in series [14] (read-out: IC50) and in series [14] (read-out: pIC50 (converted)) were 1600 nM and 1600 to 1620 nM, respectively. The inhibition in series [10] worked out at 50%.

Regarding `COc1ccccc1N1CCN(CCC(C(=O)N(C)C)(c2ccccc2)c2ccccc2)CC1`, the inhibition result in [3] was “Active”.

With `CCCC(NC(=O)/C(=C/c1ccccc1)CN1CC[C@@](C)(c2cccc(O)c2)[C@@H](C)C1)C(=O)O` (stereo partly drawn), the inhibition entry in series [4], in series [5], in series [1] and in series [11] was “inactive” in each case. The IC50 in [14] (read-out: IC50) was 2320 nM; in series [14] (read-out: pIC50 (converted)), 2320 to 2340 nM. Further, the inhibition in series [10] came out at 50%.
